High-throughput results as filed in PubChem.
This is a sample that favours compounds with a hit; in the whole collection about 2.8% have one here.
NPY Y1 blocker: NPY-Y1 receptor antagonists, primary screen, cell-based; Neuropeptide Y receptor type 1 (Homo sapiens), P25929; HEK293-CNG Y1 cells, membrane potential fluorescence; NPY at EC95, then isoproterenol; inhibition, % at 3.6 µM; hit rate 1% among 200,000;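 active = inhibition above the campaign mean inhibition of all tested compounds plus 3 SD, cut at about 20% in these data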;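 note: 0% = DMSO wells given NPY plus isoproterenol and 100% = isoproterenol alone without NPY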
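Material: HEK293 Y1/CNG channel cell line; also added: NPY (25 nM), isoproterenol (1 µM), Ro 20-1724 (25 µM); doses: one concentration, 3.6 µM, in 0.4% DMSO; schedule: compound incubation 1 h at room temperature, readout 45 min post-stimulation; technique: membrane potential fluorescence; measure: fluorescence ratio normalized to % inhibition between controls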
NPY2 pot ag: NPY-Y2 potentiators or agonists, primary screen, cell-based; cells expressing NPY-Y2, potentiator/agonist read-out; hit rate 0.45% among 220,000; Neuropeptide Y receptor type 2 (Homo sapiens), P49146; activation, % at 3.6 µM; in the data active = activation above about 27%;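 note: cells stimulated with NPY near EC25 plus isoproterenol at EC100; 0% = vehicle plus submaximal agonist and 100% = vehicle plus saturating agonist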
Measles CPE: compounds protecting cells from measles virus cytopathic effect, primary screen, measles RdRp inhibitor project, single point, MLSMR library, absorbance; Measles virus-infected cells, CPE protection; hit rate 1.5% among 140,000; protection (pct of control), % at 4 µM; in the data active = protection mostly above about 24%, no sharp cut-off; inactive = mostly below about 26%
NPY-Y1 PAM-ag: NPY-Y1 receptor potentiators or agonists, primary screen, cell-based; NPY-Y1 expressing cells, potentiator/agonist activation; activation, % at 3.6 µM; hit rate 0.37% among 220,000; in the data active = activation above about 33%, passing the limit was not always enough;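 note: cells stimulated with NPY at EC10 then isoproterenol at EC100; 0% = low agonist plus stimulus and 100% = saturating agonist plus stimulus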
Mdm2 ligase inh: MDM2-luciferase reporter signal enhancers, primary screen, MDM2 E3 ligase inhibitor project, cell-based, luminescence, 1536-well. E3 ubiquitin-protein ligase Mdm2 (Homo sapiens), Q00987. cell-based MDM2 ubiquitination luciferase reporter, 2 h; 0 = plate control, 100 = twice control, blank-subtracted. signal enhancement, % at 5 µM. hit rate 0.11% among 210,000;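 active = signal enhancement of 30% or more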;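 note: luminescence tracks abundance of the self-degrading MDM2-luciferase fusion protein; higher signal means inhibition of MDM2 E3 ligase activity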
Target sequence (Q00987 whole entry, looked up, the tested form may be a part): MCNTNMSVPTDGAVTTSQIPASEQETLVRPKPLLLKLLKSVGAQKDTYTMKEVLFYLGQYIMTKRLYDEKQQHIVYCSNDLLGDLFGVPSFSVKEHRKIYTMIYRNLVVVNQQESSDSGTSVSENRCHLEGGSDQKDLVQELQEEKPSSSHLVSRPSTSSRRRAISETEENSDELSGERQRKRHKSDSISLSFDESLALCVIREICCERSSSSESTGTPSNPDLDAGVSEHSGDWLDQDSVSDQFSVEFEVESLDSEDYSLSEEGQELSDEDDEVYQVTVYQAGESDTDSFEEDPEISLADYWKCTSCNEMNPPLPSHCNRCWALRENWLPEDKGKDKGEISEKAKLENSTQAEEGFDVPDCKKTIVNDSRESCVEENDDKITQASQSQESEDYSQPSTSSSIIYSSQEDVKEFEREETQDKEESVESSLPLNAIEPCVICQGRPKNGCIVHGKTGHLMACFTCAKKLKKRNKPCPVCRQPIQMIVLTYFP
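Timing – 2 h compound exposure at 37 °C · Assay system – mammalian cells stably expressing self-ubiquitinating, self-degrading MDM2 E3–luciferase fusion · Amount – 2000 cells seeded into each well · Measure – % luminescence enhancement versus blank-corrected plate control mean · Measured by – SteadyLite luminescence, 15 min reagent step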
NPY Y2 blocker: NPY-Y2 receptor antagonists, primary screen, cell-based. AID 793, 2007. hit rate 0.99% among 140,000. Neuropeptide Y receptor type 2 (Homo sapiens), P49146. NPY-Y2 expressing cells, antagonist mode. inhibition, % at 2.7 µM; in the data active = inhibition above about 17%;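 note: 0% = vehicle with agonist challenge and 100% = reference antagonist with challenge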
NPY1 antag ctr: NPY-Y1 receptor antagonists, selectivity check, counter-screen for NPY-Y2 antagonist project, cell-based. shares compounds with NPY Y2 blocker. hit rate 19% among 710. cell-based NPY-Y1 antagonism counterscreen. AID 1256, 2008. inhibition, % at 3.6 µM; in the data active = inhibition above about 20%;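 note: cells challenged with NPY then isoproterenol with cAMP sensed through a CNG channel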
NPY-Y2 ant conf: NPY-Y2 receptor antagonists, retest of hits, confirmation, HEK293-CNG cells, membrane potential fluorescence, triplicate; shares compounds with NPY Y2 blocker; hit rate 32% among 710; HEK293 NPY-Y2 CNG channel; inhibition, % at 2.8 µM;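 active = mean inhibition of triplicate wells above the hit cutoff set in the primary screen, cut at about 17% in these data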;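 note: 0% = DMSO with NPY challenge and 100% = BIIE0246 high control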
* marks the source's active call; other numbers are inactive results; nt = not tested or not shown.

SMILES	NPY Y1 blocker	NPY2 pot ag	Measles CPE	NPY-Y1 PAM-ag	Mdm2 ligase inh	NPY Y2 blocker	others
Cc1ccc(-c2cc(C(=O)NCc3ccc4c(c3)OCO4)no2)cc1	17	-12	3	-41	2	18*	NPY1 antag ctr=14;NPY-Y2 ant conf=10
CCCn1c2ccccc2c2cc(C(=O)O)ccc21	7	-12	8	-17	-18	19*	NPY1 antag ctr=5;NPY-Y2 ant conf=8
COC(=O)[C@@H]1C[C@@]2(O)[C@H](O)[C@H](O)[C@H](O)C[C@H]2N1Cc1ccc(-c2ccccc2)cc1	nt	nt	nt	nt	8	nt
Cc1ccc(-n2cc(CNCCc3cscn3)c(-c3ccc(F)cc3)n2)cc1	7	-28	nt	-22	-3	nt
CCOC(=O)Cn1c(S(=O)(=O)Cc2cccc(F)c2)nc(-c2ccccc2)c1-c1ccccc1	16	-12	31*	-18	-12	19*	NPY1 antag ctr=17;NPY-Y2 ant conf=9
COc1ccc(NC(=O)COC(=O)c2c3c(nc4ccccc24)CCCC3)cc1	13	-21	9	-30	-6	21*	NPY1 antag ctr=9;NPY-Y2 ant conf=6
CCn1c(C(=O)NCc2cccnc2)cc2sc(Cl)cc21	5	3	11	14	-14	1
COC(=O)c1sccc1NC(=S)N1CCN(c2ccccc2F)CC1	5	-16	4	-7	-12	18*	NPY1 antag ctr=13;NPY-Y2 ant conf=11
CCOC(=O)Cc1csc(NC(=O)CSc2nc(-c3ccccc3)c(C#N)c(=O)[nH]2)n1	21*	-10	nt	-15	-1	nt
COc1ccc(CC(=O)Nc2ccc(-c3cn4ccc(C)cc4n3)cc2)cc1	-3	-4	2	5	-40	1
CCC(CC)c1nnc(NC(=O)c2cccnc2SC)s1	4	-1	nt	-11	-2	nt
CCC1SC2=NC(C)=C(C(=O)OCCOC)C(/C=C/c3ccccc3OC)N2C1=O (stereo unspecified)	8	5	54*	5	-18	6
COc1ccc(-c2ccnc(SCC(=O)c3ccc(Br)cc3)n2)cc1	5	0	nt	6	0	21*	NPY1 antag ctr=42*;NPY-Y2 ant conf=42*
CCCCCC(=O)N/N=C/c1cccs1	-1	-12	7	-16	-5	0
O=C(Nc1ccccc1)c1ccc(-c2ccc(Br)cc2)o1	14	-51	29	-43	-7	29*	NPY1 antag ctr=10;NPY-Y2 ant conf=13
C/C(Cn1nnc([N+](=O)[O-])n1)=N\NC(=O)c1ccccc1O	nt	-19	nt	-43	-2	nt
Cc1ccc(C(=O)N2CCCC2)cc1S(=O)(=O)Nc1cccc(C)c1C	9	9	nt	10	-7	nt
CCN1CCN(c2ccc(S(=O)(=O)N3CCCCC3)cc2NC(=O)c2ccc(F)cc2)CC1	3	-8	3	9	6	18*	NPY1 antag ctr=0;NPY-Y2 ant conf=7
Cc1ccc([N+](=O)[O-])cc1NC(=O)c1ccc(-c2ccccc2)cc1	19	-6	4	-32	-6	22*	NPY1 antag ctr=9;NPY-Y2 ant conf=12
CNc1ccc(C(O)(C(F)(F)F)C(F)(F)F)cc1C(O)(C(F)(F)F)C(F)(F)F	-10	58*	3	46*	-12	0
CNCCCOc1cc(C)cc(C)c1C	7	1	nt	-11	-12	nt
CSCCC(=O)Nc1cc(S(=O)(=O)N2CCOCC2)ccc1N1CCN(C)CC1	-5	3	nt	0	-2	nt
COc1ccccc1C1CCN(c2cc(O)ccc2[N+](=O)[O-])CC1	nt	-18	nt	36	-16	nt
Cc1cc(C)cc(NC(=S)NCc2cccn2C)c1	-1	-23	2	5	-7	-1
Cc1ccccc1NC1=NCC(c2ccc([N+](=O)[O-])cc2)S1 (stereo unspecified)	5	10	nt	17	-13	nt
SMILES	NPY Y1 blocker	NPY2 pot ag	Measles CPE	NPY-Y1 PAM-ag	Mdm2 ligase inh	NPY Y2 blocker	others
Cc1nn(C)c(Oc2ccc(Cl)cc2)c1C(=O)Nc1ccc(F)cc1F	4	-35	7	-42	-15	5
CCOC(CCNC(=O)c1cn(-c2cccc(C)n2)cn1)OCC	4	-7	34*	23	-19	0
Nc1nonc1-c1nc2ccccc2n1Cc1ccc(Cl)cc1	14	11	17	7	-21	28*	NPY1 antag ctr=28*;NPY-Y2 ant conf=27*
CN(C)S(=O)(=O)N(CC(=O)Nc1ccc(F)c(F)c1)c1ccccc1	-2	-1	5	13	-1	6
CC(=O)O[C@H]1CC[C@]2(C)[C@H]3CC=C4[C@@H]5[C@@H](C)[C@H](C)CC[C@]5(C(=O)O)CC[C@@]4(C)[C@]3(C)CC[C@H]2C1(C)C	nt	nt	nt	nt	-1	nt
COC(=O)c1cc2occc2n1Cc1nc(-c2ccccc2Cl)oc1C	4	-5	6	4	nt	20*	NPY1 antag ctr=13;NPY-Y2 ant conf=20*
Cc1cc2cc(CN(C(=O)C3CC3)C3CCCC3)c3nnnn3c2cc1C	0	-22	7	-4	0	8
C[C@@]12CCC=C[C@H]1[C@H](c1ccc(C(F)(F)F)cc1)N(Cc1ccccc1)C2=O	nt	nt	nt	nt	6	nt
CCCOc1ccc(Br)cc1/C=N/O	17	-3	9	-49	-14	18*	NPY1 antag ctr=21*;NPY-Y2 ant conf=9
COc1ccc(NC(=O)CSc2nc3ccccc3c(=O)n2CCCN2CCCCC2)c(OC)c1	15	-13	7	-45	-6	24*	NPY1 antag ctr=14;NPY-Y2 ant conf=20*
COc1ccc(NC(=S)N(CCCN2CCCC2)Cc2cccn2Cc2ccc(Cl)cc2)cc1Cl	4	4	nt	15	-23	nt
CCC(C)(C(=O)NC1CCCCC1)N(Cc1ccco1)C(=O)c1ccccn1 (stereo unspecified)	14	-19	15	-20	-5	17*	NPY1 antag ctr=12;NPY-Y2 ant conf=9
COc1ccc(N(CC(=O)N/N=C/c2ccc(OC3CSC3)cc2)S(=O)(=O)c2ccccc2)cc1	0	8	7	17	1	21*	NPY1 antag ctr=22*;NPY-Y2 ant conf=54*
Cc1ccc(OCC(O)CN2CCN(CC(O)COC(C)C)CC2)c(C(C)(C)C)c1 (stereo unspecified)	-15	93*	3	96*	-3	5
CCCc1ncc(C(O)c2ccccc2OC)n1C (stereo unspecified)	0	-9	nt	-6	-44	nt
Cc1cc(NC(=O)C2CCCCC2)n(-c2nc3ccccc3[nH]2)n1	9	-14	2	-23	-11	17*	NPY1 antag ctr=22*;NPY-Y2 ant conf=13
Nc1c(-c2ccccc2)cnn1-c1cccc(C(F)(F)F)c1	-4	6	10	8	-1	2
